Results from ChEMBL document CHEMBL1122831, “Synthesis and structure-activity relationships of novel arylfluoroquinolone antibacterial agents” (1985).
In brackets after ≈: the same amount, converted by molar mass.

Tests used:
Type in all cases: functional
Staphylococcus aureus [1] = test: Minimum inhibition concentration in vitro determined against Staphylococcus aureus CMX 686B
Procedure, shortened: (§1)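 Agar dilution on brain-heart infusion (BHI) agar with twofold dilutions from a 2000 µg/mL stock, giving final test concentrations of 200-0.005 µg/mL. Organisms were grown overnight in BHI broth at 36 °C, and about 10⁴ organisms were inoculated per plate. Plates were incubated 18 h at 36 °C. MIC was the lowest concentration with no visible growth.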

Staphylococcus aureus [2] = test: Minimum inhibition concentration in vitro determined against Staphylococcus aureus ATCC 6538P; procedure, shortened: as §1
Escherichia coli [3] = test: Minimum inhibition concentration in vitro determined against Escherichia coli juhl; procedure, shortened: as §1
Klebsiella aerogenes = test: Minimum inhibition concentration in vitro determined against Enterobacteri aerogenes ATCC 13048; procedure, shortened: as §1
Pseudomonas aeruginosa [4] = test: Minimum inhibition concentration in vitro determined against Pseudomona aeruginosa K799/WT; procedure, shortened: as §1
Klebsiella pneumoniae = test: Minimum inhibition concentration in vitro determined against Klebsiella pneumoniae 8045; procedure, shortened: as §1
Pseudomonas aeruginosa [5] = test: Minimum inhibition concentration in vitro determined against Pseudomona aeruginosa 5007; procedure, shortened: as §1
Acinetobacter = test: Minimum inhibition concentration in vitro determined against Acinetobacter sp CMX669; procedure, shortened: as §1
Streptococcus pyogenes = test: Minimum inhibition concentration in vitro determined against Streptococcus pyogenes 930; procedure, shortened: as §1
[6] = test system: Staphylococcus epidermidis; test: Minimum inhibition concentration in vitro determined against Staphylococcus epidermidis 3519; procedure, shortened: as §1
Enterococcus faecium [7] = test: 0 Minimum inhibition concentration was determined against Streptococcus faecium ATCC 8043 (in vitro); procedure, shortened: as §1
Enterococcus faecium [8] = test: Minimum inhibition concentration in vitro determined against Streptococcus faecium ATCC 8043; procedure, shortened: as §1
Mus musculus [9] = test: In vivo inhibitory activity against Escherichia coli Juhl after peroral administration in mice; details: po
Procedure, shortened: (§2)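 Female CF-1 mice (~20 g) were infected ip with 0.5 mL of an 18-h BHI culture of E. coli Juhl in 5% hog gastric mucin at 100× LD50. The LD50 had been set beforehand by 10-fold dilutions and Reed-Muench. Compound in water or dilute NaOH was given sc or po, split equally at 1 and 5 h post-infection. Groups of 10 mice got ≥3 doses, with 10 untreated controls. ED50 was calculated from day-6 cumulative mortality by trimmed Logit.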

Escherichia coli [10] = test: Compound was evaluated for inhibitory activity against Escherichia coli Juhl (in vivo); details: in the assay text read “in vitro” for “in vivo”
Mus musculus [11] = test: In vivio inhibitory activity against Escherichia coli Juhl after subcutaneous administration in mice; details: sc; procedure, shortened: as §2
Mus musculus [12] = test: In vivo inhibitory activity of teh compound against Escherichia coli Juhl after peroral administration in mice; details: po; procedure, shortened: as §2
[13] = Escherichia coli, read-out: MIC

SMILES | MIC (Staphylococcus aureus [1]) [µg/mL] | MIC (Staphylococcus aureus [2]) [µg/mL] | MIC (Escherichia coli [3]; [13]) [µg/mL] | MIC (Klebsiella aerogenes) [µg/mL] | MIC (Pseudomonas aeruginosa [4]) [µg/mL] | MIC (Klebsiella pneumoniae) [µg/mL] | MIC (Pseudomonas aeruginosa [5]) [µg/mL] | MIC (Acinetobacter) [µg/mL] | MIC (Streptococcus pyogenes) [µg/mL] | MIC [6] [µg/mL] | MIC (Enterococcus faecium [7]) [µg/mL] | MIC (Enterococcus faecium [8]) [µg/mL] | ED50 (Mus musculus [9]) [mg/kg] | MIC (Escherichia coli [10]) [µg/mL] | ED50 (Mus musculus [11]) [mg/kg] | MIC (Escherichia coli [3]) [µg/mL] | ED50 (Mus musculus [12]) [mg/kg]
CN1CCN(c2cc3c(cc2F)c(=O)c(C(=O)O)cn3-c2ccc3c(c2)OCO3)CC1 | 0.78 (≈ 1.83 µM) | 0.78 (≈ 1.83 µM) | 0.78 (≈ 1.83 µM) | 0.78 (≈ 1.83 µM) | 6.2 (≈ 14.6 µM) | 0.2 (≈ 0.47 µM) | 6.2 (≈ 14.6 µM) | 0.78 (≈ 1.83 µM) | 12.5 (≈ 29.4 µM) | 1.56 (≈ 3.67 µM) | 50 (≈ 118 µM) | – | – | – | – | – | –
O=C(O)c1cn(-c2ccc(F)cc2)c2cc(N3CCC(O)C3)c(F)cc2c1=O (stereo unspecified) | < 0.1 | < 0.1 | 0.2 (≈ 0.518 µM) | 0.78 (≈ 2.02 µM) | 3.1 (≈ 8.02 µM) | 0.2 (≈ 0.518 µM) | 3.1 (≈ 8.02 µM) | 0.39 (≈ 1.01 µM) | 1.56 (≈ 4.04 µM) | 0.2 (≈ 0.518 µM) | – | 1.56 (≈ 4.04 µM) | – | – | – | – | –
Cc1ccccc1-n1cc(C(=O)O)c(=O)c2cc(F)c(N3CCN(C)CC3)cc21 | 3.1 (≈ 7.84 µM) | 3.1 (≈ 7.84 µM) | 1.56 (≈ 3.95 µM) | 3.1 (≈ 7.84 µM) | 12.5 (≈ 31.6 µM) | 1.56 (≈ 3.95 µM) | 25 (≈ 63.2 µM) | 1.56 (≈ 3.95 µM) | 50 (≈ 126 µM) | 3.1 (≈ 7.84 µM) | – | 50 (≈ 126 µM) | – | – | – | – | –
CC(C)N(C)c1cc2c(cc1F)c(=O)c(C(=O)O)cn2-c1ccc(F)cc1 | 0.78 (≈ 2.09 µM) | 0.78 (≈ 2.09 µM) | 6.2 (≈ 16.7 µM) | 6.2 (≈ 16.7 µM) | 50 (≈ 134 µM) | 3.1 (≈ 8.33 µM) | 100 (≈ 269 µM) | 12.5 (≈ 33.6 µM) | 12.5 (≈ 33.6 µM) | 1.56 (≈ 4.19 µM) | – | 12.5 (≈ 33.6 µM) | – | – | – | – | –
CN1CCN(c2cc3c(cc2F)c(=O)c(C(=O)O)cn3-c2ccc(F)cc2)CC1 [DIFLOXACIN] | 0.2 (≈ 0.501 µM) | 0.2 (≈ 0.501 µM) | 0.2 (≈ 0.501 µM) | 0.78 (≈ 1.95 µM) | 1.56 (≈ 3.91 µM) | 0.1 (≈ 0.25 µM) | 1.56 (≈ 3.91 µM) | 0.2 (≈ 0.501 µM) | 1.56 (≈ 3.91 µM) | 0.39 (≈ 0.976 µM) | – | 1.56 (≈ 3.91 µM) | 3.1 | 0.2 (≈ 0.501 µM) | 1.6 | – | –
CCn1cc(C(=O)O)c(=O)c2cc(F)c(N3CCNCC3)cc21 [NORFLOXACIN] | 0.78 (≈ 2.44 µM) | 0.78 (≈ 2.44 µM) | 0.1 (≈ 0.313 µM) | 0.2 (≈ 0.626 µM) | 0.39 (≈ 1.22 µM) | 0.1 (≈ 0.313 µM) | 0.39 (≈ 1.22 µM) | 6.2 (≈ 19.4 µM) | 3.1 (≈ 9.71 µM) | 1.56 (≈ 4.89 µM) | – | 0.78 (≈ 2.44 µM) | 15.1 | – | 0.6 | 0.1 (≈ 0.313 µM) | –
O=C(O)c1cn(-c2ccc(F)cc2)c2cc(N3CCNCC3)c(F)cc2c1=O [SARAFLOXACIN] | 0.2 (≈ 0.519 µM) | 0.2 (≈ 0.519 µM) | 0.05 (≈ 0.13 µM) | 0.2 (≈ 0.519 µM) | 0.39 (≈ 1.01 µM) | 0.02 (≈ 0.0519 µM) | 0.39 (≈ 1.01 µM) | 0.2 (≈ 0.519 µM) | 0.78 (≈ 2.02 µM) | 0.39 (≈ 1.01 µM) | – | 1.56 (≈ 4.05 µM) | – | 0.05 (≈ 0.13 µM) | 0.6 | – | 4.3
